Laboratory results reported in ChEMBL document CHEMBL2146409, “Phenethyl nicotinamides, a novel class of Na(V)1.7 channel blockers: structure and activity relationship” (Bioorg Med Chem Lett, 2012).

Columns and labels:
Liver microsomes [1] = test: Metabolic stability in human liver microsomes by glutathione trapping assay; assay type: ADME, Microsome
Rattus norvegicus [2] = test: Dose normalized AUC in rat at 3 umol/kg, iv; assay type: ADME, organism-based; conditions: in vivo
Summary of the method: (§1)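 Fasted male Sprague-Dawley rats given a single intravenous dose of 3 μmol/kg. Three animals per administration per compound; plasma PK parameters derived.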

[3] = Volume of distribution at steady state in rat at 3 umol/kg, iv; assay type: ADME, organism-based; conditions: in vivo, read-out: Vdss; summary of the method: as §1
[4] = Half life in rat at 3 umol/kg, iv; assay type: ADME, organism-based; conditions: in vivo; summary of the method: as §1
[5] = Half life in rat at 10 umol/kg, po; assay type: ADME, organism-based; conditions: in vivo
Summary of the method: (§2)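 Fasted male Sprague-Dawley rats dosed per orally at 10 µmol/kg. Three animals per administration per compound; plasma exposure and PK parameters derived.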

[6] = Clearance in rat at 3 umol/kg, iv; assay type: ADME, organism-based; conditions: in vivo; summary of the method: as §1
Rattus norvegicus [7] = test: Dose normalised AUC in rat at 10 umol/kg, po; assay type: ADME, organism-based; conditions: in vivo; summary of the method: as §2
[8] = Tmax in rat at 10 umol/kg, po; assay type: ADME, organism-based; conditions: in vivo; summary of the method: as §2
[9] = Cmax in rat at 10 umol/kg, po; assay type: ADME, organism-based; parameters: dose 10 umol/kg, route oral; conditions: in vivo; summary of the method: as §2
[10] = Oral bioavailability in rat at 10 umol/kg; assay type: ADME, organism-based; conditions: in vivo; summary of the method: as §2
Liver microsomes [11] = test: Intrinsic clearance in human liver microsomes; assay type: ADME, Microsome
Liver microsomes [12] = test: Intrinsic clearance in rat liver microsomes; assay type: ADME, Microsome
[13] = Oral bioavailability in rat in presence of 1-aminobenzotriazole; conditions: in vivo

SMILES	Stability (Liver microsomes [1])	CLH (Liver microsomes [11]) [µL/min/µg]	CLH (Liver microsomes [12]) [µL/min/µg]	other results
COc1ncc(-c2cccc3c2C[C@H](NC(=O)c2ccc(OCCC(F)(F)F)nc2)CO3)cn1	Stable	–	–	AUC/dose (Rattus norvegicus [2]): 1.2 kg·h/L; Vd [3]: 7.2 L/kg; half-life [4]: 6.4 h; half-life [5]: 7.6 h; clearance [6]: 14 mL/min/kg; AUC/dose (Rattus norvegicus [7]): 0.32 kg·h/L; Tmax [8]: 4.8 h; Cmax [9]: 230 nM; bioavailability [10]: 26%
COc1cnc(-c2ccc(Cl)cc2CCNC(=O)c2ccc(COCC(F)(F)F)nc2)cn1	–	72	–	–
COc1ncc(-c2ccccc2CCNC(=O)c2ccc(OCCC(F)(F)F)nc2)cn1	–	17	> 500	–
COc1cnc(-c2ccccc2CCNC(=O)c2ccc(OCCC(F)(F)F)nc2)cn1	Unstable	124	129	–
O=C(NCCc1ccccc1-c1cnc(OC(F)F)cn1)c1ccc(OCCC(F)(F)F)nc1	–	210	270	–
O=C(NCCc1ccccc1-c1cccnc1)c1ccc(OCCC(F)(F)F)nc1	Unstable	160	> 500	–
Cc1ncc(-c2ccccc2CCNC(=O)c2ccc(OCCC(F)(F)F)nc2)cn1	Unstable	11	> 500	–
O=C(NCCc1ccccc1-c1ccc(CO)nc1)c1ccc(OCCC(F)(F)F)nc1	–	10	130	–
Cc1ncc(-c2ccccc2CCNC(=O)c2ccc(COCC(F)(F)F)nc2)cn1	Unstable	< 10	< 10	–
Cc1ncc(-c2ccccc2CCNC(=O)c2ccc(OCCOCC(F)(F)F)nc2)cn1	–	23	< 10	–
Cc1ncc(-c2ccccc2CCNC(=O)c2ccc(C(=O)NCCCC(F)(F)F)nc2)cn1	Unstable	11	< 10	–
Cc1ncc(-c2ccccc2CCNC(=O)c2ccc(CNCCC(F)(F)F)nc2)cn1	–	15	< 10	–
COc1ncc(-c2cccc(C)c2CCNC(=O)c2ccc(OCCC(F)(F)F)nc2)cn1	Stable	65	32	AUC/dose (Rattus norvegicus [2]): 0.33 kg·h/L; Vd [3]: 2.4 L/kg; half-life [4]: 0.98 h; half-life [5]: 2.4 h; clearance [6]: 50 mL/min/kg; AUC/dose (Rattus norvegicus [7]): 0.002 kg·h/L; Tmax [8]: 0.25 h; Cmax [9]: 20 nM; bioavailability [10]: 0.6%
COc1ncc(-c2cccc(F)c2CCNC(=O)c2ccc(OCCC(F)(F)F)nc2)cn1	Unstable	< 10	13	–
COc1ncc(-c2cccc(Cl)c2CCNC(=O)c2ccc(OCCC(F)(F)F)nc2)cn1	Unstable	17	< 10	–
COc1ncc(-c2cccc(OC)c2CCNC(=O)c2ccc(OCCC(F)(F)F)nc2)cn1	–	45	17	–
COc1ccc(CCNC(=O)c2ccc(OCCC(F)(F)F)nc2)c(-c2cnc(OC)nc2)c1	–	40	150	–

SMILES	Stability (Liver microsomes [1])	CLH (Liver microsomes [11]) [µL/min/µg]	CLH (Liver microsomes [12]) [µL/min/µg]	other results
COc1ncc(-c2cccc(C#N)c2CCNC(=O)c2ccc(OCCC(F)(F)F)nc2)cn1	Stable	< 10	24	–
COc1ncc(-c2ccccc2C(F)(F)CNC(=O)c2ccc(COCC(F)(F)F)nc2)cn1	Stable	< 10	13	AUC/dose (Rattus norvegicus [2]): 0.71 kg·h/L; Vd [3]: 1.4 L/kg; half-life [4]: 2 h; half-life [5]: 2.4 h; clearance [6]: 23 mL/min/kg; AUC/dose (Rattus norvegicus [7]): 0.24 kg·h/L; Tmax [8]: 0.75 h; Cmax [9]: 840 nM; bioavailability [10]: 34%
COc1ncc(-c2cccc(OC(F)F)c2CCNC(=O)c2ccc(OCCC(F)(F)F)nc2)cn1	–	< 10	190	–
COc1ncc(-c2c(C)ccc(F)c2CCNC(=O)c2ccc(OCCC(F)(F)F)nc2)cn1	–	100	230	–
COc1ncc(-c2c(C)ccc(F)c2CCNC(=O)c2ccc(OCC(F)(F)F)nc2)cn1	Stable	74	35	–
COc1cnc(-c2c(C)ccc(F)c2CCNC(=O)c2ccc(COCC(F)(F)F)nc2)cn1	Unstable	61	88	AUC/dose (Rattus norvegicus [2]): 0.91 kg·h/L; Vd [3]: 1.5 L/kg; half-life [4]: 0.9 h; half-life [5]: 3.6 h; clearance [6]: 19 mL/min/kg; AUC/dose (Rattus norvegicus [7]): 0.03 kg·h/L; Tmax [8]: 1.5 h; Cmax [9]: 530 nM; bioavailability [10]: 4%
COc1cnc(-c2c(F)ccc(F)c2CCNC(=O)c2ccc(COCC(F)(F)F)nc2)cn1	Stable	44	45	AUC/dose (Rattus norvegicus [2]): 1.3 kg·h/L; Vd [3]: 0.85 L/kg; half-life [4]: 0.9 h; half-life [5]: 3 h; clearance [6]: 13 mL/min/kg; AUC/dose (Rattus norvegicus [7]): 0.06 kg·h/L; Tmax [8]: 0.67 h; Cmax [9]: 160 nM; bioavailability [10]: 5%
Cc1cnc(-c2c(F)ccc(F)c2CCNC(=O)c2ccc(COCC(F)(F)F)nc2)cn1	Stable	21	< 10	AUC/dose (Rattus norvegicus [2]): 0.68 kg·h/L; Vd [3]: 1.74 L/kg; half-life [4]: 5.9 h; half-life [5]: 2.3 h; clearance [6]: 24.6 mL/min/kg; AUC/dose (Rattus norvegicus [7]): 0.05 kg·h/L; Tmax [8]: 0.5 h; Cmax [9]: 250 nM; bioavailability [10]: 7%; bioavailability [13]: 40%
COc1cnc(-c2c(OC)ccc(F)c2CCNC(=O)c2ccc(COCC(F)(F)F)nc2)cn1	–	46	67	–
COc1ncc(-c2cccnc2CCNC(=O)c2ccc(OCCC(F)(F)F)nc2)cn1	Stable	< 10	< 10	–
COc1ncc(-c2ccc(C)nc2CCNC(=O)c2ccc(OCCC(F)(F)F)nc2)cn1	Stable	< 10	< 10	–
COc1ncc(-c2cc(C)cnc2CCNC(=O)c2ccc(COCC(F)(F)F)nc2)cn1	–	< 10	< 10	–
COc1ncc(-c2cccnc2C(C)CNC(=O)c2ccc(OCCC(F)(F)F)nc2)cn1 (stereo unspecified)	–	< 10	< 10	–
COc1ncc(-c2cccnc2C(F)(F)CNC(=O)c2ccc(OCCC(F)(F)F)nc2)cn1	–	< 10	< 10	–
COc1cnc(-c2ccccc2C(F)(F)CNC(=O)c2ccc(COCC(F)(F)F)nc2)cn1	Stable	< 10	16	AUC/dose (Rattus norvegicus [2]): 1.5 kg·h/L; Vd [3]: 0.72 L/kg; half-life [4]: 1.2 h; half-life [5]: 2.8 h; clearance [6]: 11 mL/min/kg; AUC/dose (Rattus norvegicus [7]): 0.41 kg·h/L; Tmax [8]: 0.33 h; Cmax [9]: 1400 nM; bioavailability [10]: 27%
COc1cnc(-c2cccc(F)c2C(F)(F)CNC(=O)c2ccc(COCC(F)(F)F)nc2)cn1	Stable	< 10	24	–
